Measured values published in ChEMBL document CHEMBL1125461, “Analogues of platelet activating factor. 6. Mono- and bis-aryl phosphate antagonists of platelet activating factor” (J Med Chem, 1992).

Legend:
Format in all cases: functional
[1] = species: Oryctolagus cuniculus; assay: Compound was tested for its ability to inhibit PAF induced platelet aggregation in rabbit at a dose of 10 uM
[2] = system: Mus musculus; assay: Compound was tested for protecting PAF-induced lethality in mouse at a dose of 0.5 mg/kg (Out of 41)
Method in brief: (§1)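 Female Swiss-Webster mice (20–25 g) were dosed ip with compound in saline at 10 mL/kg, and controls got saline alone. Thirty minutes later, racemic C16-PAF in saline was given as an iv tail-vein bolus at 10 mL/kg (75–150 µg/kg PAF). Survival was checked at 1.5 h and was recorded as dead/total.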

[3] = system: Mus musculus; assay: Compound was tested for protecting PAF-induced lethality in mouse at a dose of 0.5 mg/kg (Out of 9); method in brief: as §1
[4] = system: Mus musculus; assay: Compound was tested for protecting PAF-induced lethality in mouse at a dose of 0.5 mg/kg (Out of 38); method in brief: as §1
[5] = system: Oryctolagus cuniculus; assay: Compound was tested for protecting PAF-induced lethality in rabbit at a dose of 3 mg/kg (Out of 2)
[6] = system: Mus musculus; assay: Compound was tested for protecting PAF-induced lethality in mouse at a dose of 2.5 mg/kg (Out of 10); method in brief: as §1
[7] = system: Mus musculus; assay: Compound was tested for protecting PAF-induced lethality in mouse at a dose of 1.25 mg/kg (Out of 10); method in brief: as §1
[8] = system: Oryctolagus cuniculus; assay: Compound was tested for protecting PAF-induced lethality in rabbit at a dose of 2.5 mg/kg (Out of 2)
Method in brief: (§2)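 Rabbits got compound iv 15 min before an iv challenge of L-C16-PAF at 150 µg/kg, made from a methanol stock diluted in saline. Controls were saline-treated. Survival was checked at 1 h and was recorded as dead/total.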

[9] = system: Mus musculus; assay: Compound was tested for protecting PAF-induced lethality in mouse at a dose of 1 mg/kg (Out of 10); method in brief: as §1
[10] = system: Mus musculus; assay: Compound was tested for protecting PAF-induced lethality in mouse at a dose of 0.5 mg/kg (Out of 11); method in brief: as §1
[11] = system: Oryctolagus cuniculus; assay: Compound was tested for protecting PAF-induced lethality in rabbit at a dose of 1 mg/kg (Out of 11); method in brief: as §2
[12] = system: Oryctolagus cuniculus; assay: Compound was tested for protecting PAF-induced lethality in rabbit at a dose of 2.5 mg/kg (Out of 4); method in brief: as §2
[13] = system: Mus musculus; assay: Compound was tested for protecting PAF-induced lethality in mouse at a dose of 0.5 mg/kg (Out of 830); method in brief: as §1
[14] = system: Oryctolagus cuniculus; assay: Compound was tested for protecting PAF-induced lethality in rabbit at a dose of 5 mg/kg (Out of 5); method in brief: as §2
[15] = system: Mus musculus; assay: Compound was tested for protecting PAF-induced lethality in mouse at a dose of 1 mg/kg (Out of 88); method in brief: as §1
[16] = system: Oryctolagus cuniculus; assay: Compound was tested for protecting PAF-induced lethality in rabbit at a dose of 1 mg/kg (Out of 3); method in brief: as §2
[17] = system: Mus musculus; assay: Compound was tested for protecting PAF-induced lethality in mouse at a dose of 1 mg/kg (Out of 74); method in brief: as §1
[18] = system: Oryctolagus cuniculus; assay: Compound was tested for protecting PAF-induced lethality in rabbit at a dose of 5 mg/kg (Out of 3); method in brief: as §2
[19] = system: Mus musculus; assay: Compound was tested for protecting PAF-induced lethality in mouse at a dose of 0.5 mg/kg (Out of 220); method in brief: as §1
[20] = system: Oryctolagus cuniculus; assay: Compound was tested for protecting PAF-induced lethality in rabbit at a dose of 10 mg/kg (Out of 5); method in brief: as §2
[21] = system: Oryctolagus cuniculus; assay: Compound was tested for protecting PAF-induced lethality in rabbit at a dose of 10 mg/kg (Out of 2); method in brief: as §2
[22] = system: Oryctolagus cuniculus; assay: Compound was tested for protecting PAF-induced lethality in rabbit at a dose of 1 mg/kg (Out of 2); method in brief: as §2
[23] = system: Mus musculus; assay: Compound was tested for protecting PAF-induced lethality in mouse at a dose of 10 mg/kg (Out of 12); method in brief: as §1
[24] = system: Mus musculus; assay: Compound was tested for protecting PAF-induced lethality in mouse at a dose of 0.5 mg/kg (Out of 49); method in brief: as §1
[25] = system: Mus musculus; assay: Compound was tested for protecting PAF-induced lethality in mouse at a dose of 2.5 mg/kg (Out of 16); method in brief: as §1
[26] = system: Mus musculus; assay: Compound was tested for protecting PAF-induced lethality in mouse at a dose of 0.5 mg/kg (Out of 10); method in brief: as §1
[27] = system: Mus musculus; assay: Compound was tested for protecting PAF-induced lethality in mouse at a dose of 10 mg/kg (Out of 13); method in brief: as §1
[28] = system: Mus musculus; assay: Compound was tested for protecting PAF-induced lethality in mouse at a dose of 1 mg/kg (Out of 12); method in brief: as §1
[29] = species: Oryctolagus cuniculus; assay: Compound was tested for its ability to inhibit PAF induced platelet aggregation in rabbit at a dose of 50 uM
[30] = species: Oryctolagus cuniculus; assay: Compound was tested for its ability to inhibit PAF induced platelet aggregation in rabbit (No inhibition observed at a compound concentration up to 10 uM)
[31] = system: Mus musculus; assay: Compound was tested for protecting PAF-induced lethality in mouse at a dose of 10 mg/kg (Out of 10); method in brief: as §1
[32] = system: Mus musculus; assay: Compound was tested for protecting PAF-induced lethality in mouse at a dose of 0.5 mg/kg (Out of 23); method in brief: as §1

Question: Which Inhibition [1] does the source give for CCCCCCCCCCCCCCCCOCC(COP(=O)(O)Oc1cccc(C/N=C(\S)Nc2ccccc2)c1)OC (stereo not drawn) here?
Answer: 22%

Question: Which Lethality [2] does the source give for CCCCCCCCCCCCCCOc1ccc(OP(=O)([O-])Oc2cccc(C[n+]3csc(C)c3)c2)c(OC)c1 here?
Answer: 16 dead/total

Question: With CCCCCCCCCCCCCCOc1cccc(OP(=O)([O-])Oc2cccc(C[n+]3ccsc3)c2)c1OC as the compound, how does the Lethality [3] read?
Answer: 4 dead/total

Question: CCCCCCCCCCCCCCOc1cccc(OP(=O)([O-])Oc2cccc(C[n+]3csc(C)c3)c2)c1C(C)=O was tested. Which Lethality [4] did it give?
Answer: 18 dead/total

Question: Which Lethality [5] does the source give for CCCCCCCCCCCCOc1cccc(OCC(COP(=O)([O-])Oc2cccc(C[n+]3csc(C)c3)c2)OC)c1 (stereo not drawn) here?
Answer: 1 dead/total

Question: For CCCCCCCCCCCCCCCCCCNC(=O)OCC(COP(=O)([O-])Oc1ccccc1C[n+]1ccsc1)OC (stereo not drawn), which Lethality [6] is on record?
Answer: 0 dead/total

Question: How did the Lethality [7] turn out when CCCCCCCCCCCCCCCCOCC(COP(=O)([O-])Oc1cccc(C[n+]2ccsc2)c1)OC (stereo not drawn) was run?
Answer: 2 dead/total

Question: And the Lethality [8]?
Answer: 1 dead/total

Question: For CCCCCCCCCCCCCCOc1cccc(OP(=O)([O-])Oc2cccc(C[n+]3ccsc3)c2)c1C(=O)OC, which Lethality [9] is on record?
Answer: 5 dead/total

Question: And the Lethality [10]?
Answer: 11 dead/total

Question: Which results are given for CCCCCCCCCCCCCCOc1cccc(OP(=O)([O-])Oc2cccc(C[n+]3csc(C)c3)c2)c1C(=O)OC?
Answer: Lethality [11]: 6 dead/total; Lethality [9]: 3 dead/total; Lethality [12]: 0 dead/total; Lethality [13]: 165 dead/total; Lethality [14]: 0 dead/total

Question: With CCCCCCCCCCCCOc1cccc(OCC(COP(=O)([O-])Oc2cccc(C[n+]3ccsc3)c2)OC)c1C (stereo not drawn) as the compound, how does the Lethality [10] read?
Answer: 1 dead/total

Question: How did the Lethality [8] turn out when CCCCCCCCCCCCCCCCOCC(COP(=O)([O-])Oc1ccccc1C[n+]1ccsc1)OC (stereo not drawn) was run?
Answer: 1 dead/total

Question: With CCCCCCCCCCCCCCOc1cccc(OP(=O)([O-])Oc2cccc(C[n+]3csc(C)c3)c2)c1OC as the compound, how does the Lethality [15] read?
Answer: 24 dead/total

Question: What about the Lethality [16] of the same compound?
Answer: 2 dead/total

Question: What about the Lethality [17] of the same compound?
Answer: 40 dead/total

Question: What about the Lethality [18] of the same compound?
Answer: 1 dead/total

Question: And the Lethality [19]?
Answer: 80 dead/total

Question: And the Lethality [20]?
Answer: 0 dead/total

Question: How did the Lethality [21] turn out when CCCCCCCCCCCCOc1cccc(OCC(COP(=O)([O-])Oc2cccc(C[n+]3csc(C)c3)c2)OCC)c1C (stereo not drawn) was run?
Answer: 0 dead/total

Question: And the Lethality [22]?
Answer: 1 dead/total

Question: And the Lethality [23]?
Answer: 6 dead/total

Question: And the Lethality [8]?
Answer: 1 dead/total

Question: What about the Lethality [24] of the same compound?
Answer: 23 dead/total

Question: And the Lethality [25]?
Answer: 0 dead/total

Question: Which results are given for CCCCCCCCCCCCCCc1cccc(OCC(COP(=O)([O-])Oc2cccc(C[n+]3ccsc3)c2)OC)c1 (stereo not drawn)?
Answer: Lethality [8]: 1 dead/total; Lethality [26]: 0 dead/total

Question: Which results are given for CCCCCCCCCCCCCCOc1cccc(OP(=O)([O-])Oc2cccc(C[n+]3c(C)sc(C)c3C)c2)c1OC?
Answer: Lethality [27]: 6 dead/total; Lethality [28]: 9 dead/total

Question: What does the source list for CCCCCCCCCCCCCCCCOCC(COP(=O)([O-])Oc1cccc(C[n+]2csc(C)c2)c1)OC (stereo not drawn)?
Answer: Lethality [7]: 4 dead/total; Lethality [8]: 1 dead/total

Question: Which Inhibition [29] does the source give for CCCCCCCCCCCCOc1cc(OP(=O)([O-])Oc2cccc(C[n+]3ccsc3)c2)c(C(C)(C)C)cc1C(C)(C)C here?
Answer: 15%

Question: What about the Lethality [8] of the same compound?
Answer: 2 dead/total

Question: With CCCCCCCCCCCCCCOc1cccc(OP(=O)([O-])Oc2cccc(CC[n+]3csc(C)c3)c2)c1OC as the compound, how does the IC50 [30] read?
Answer: Not Active

Question: What does the source list for CCCCCCCCCCCCCCOc1ccc(C(=O)c2ccccc2)c(OP(=O)([O-])Oc2cccc(C[n+]3csc(C)c3)c2)c1?
Answer: Lethality [31]: 0 dead/total; Lethality [9]: 3 dead/total

Question: How did the Lethality [8] turn out when CCCCCCCCCCCCOc1cc(C(C)(C)C)c(OP(=O)([O-])Oc2cccc(C[n+]3csc(C)c3)c2)cc1C(C)(C)C was run?
Answer: 0 dead/total

Question: CCCCCCCCCCCCCCOc1cccc(OP(=O)([O-])Oc2cccc(C[N+]3=CN=CC3)c2)c1OC was tested. Which Inhibition [29] did it give?
Answer: 12%

Question: For CCCCCCCCCCCCCCOc1ccc(OP(=O)([O-])Oc2cccc(C[n+]3csc(C)c3)c2)c(C(C)=O)c1, which Lethality [32] is on record?
Answer: 6 dead/total
